Assay [1] addresses Sodium channel protein type 9 subunit alpha (Homo sapiens, UniProt Q15858). Put plainly: Inhibition of human Nav1.7 expressed in HEK293 cells assessed as inward peak current by ion-works quattro patch clamp electrophysiology method. In kind it is cell-based.
For assay [2], the target named is Sodium channel protein type 5 subunit alpha (Homo sapiens, UniProt Q14524). The experiment in a line: Inhibition of human Nav1.5 expressed in HEK293 cells assessed as inward peak current by ion-works quattro patch clamp electrophysiology method. Type of assay: cell-based. An outline of the steps:
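Stable HEK293 line expressing human NaV1.5, recorded by population patch clamp on the IonWorks Quattro.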

pIC50: −log10 of the molar value. Positions of bridges follow the written chain, without caps; N, C: chain ends. Non-standard residues stand in square brackets, D forms with d. Residues, ends and D or L forms follow the SMILES beside them. 1Nal = N[C@@H](Cc1cccc2ccccc12)C(=O)O

Sequence of Sodium channel protein type 5 subunit alpha (Q14524 whole entry): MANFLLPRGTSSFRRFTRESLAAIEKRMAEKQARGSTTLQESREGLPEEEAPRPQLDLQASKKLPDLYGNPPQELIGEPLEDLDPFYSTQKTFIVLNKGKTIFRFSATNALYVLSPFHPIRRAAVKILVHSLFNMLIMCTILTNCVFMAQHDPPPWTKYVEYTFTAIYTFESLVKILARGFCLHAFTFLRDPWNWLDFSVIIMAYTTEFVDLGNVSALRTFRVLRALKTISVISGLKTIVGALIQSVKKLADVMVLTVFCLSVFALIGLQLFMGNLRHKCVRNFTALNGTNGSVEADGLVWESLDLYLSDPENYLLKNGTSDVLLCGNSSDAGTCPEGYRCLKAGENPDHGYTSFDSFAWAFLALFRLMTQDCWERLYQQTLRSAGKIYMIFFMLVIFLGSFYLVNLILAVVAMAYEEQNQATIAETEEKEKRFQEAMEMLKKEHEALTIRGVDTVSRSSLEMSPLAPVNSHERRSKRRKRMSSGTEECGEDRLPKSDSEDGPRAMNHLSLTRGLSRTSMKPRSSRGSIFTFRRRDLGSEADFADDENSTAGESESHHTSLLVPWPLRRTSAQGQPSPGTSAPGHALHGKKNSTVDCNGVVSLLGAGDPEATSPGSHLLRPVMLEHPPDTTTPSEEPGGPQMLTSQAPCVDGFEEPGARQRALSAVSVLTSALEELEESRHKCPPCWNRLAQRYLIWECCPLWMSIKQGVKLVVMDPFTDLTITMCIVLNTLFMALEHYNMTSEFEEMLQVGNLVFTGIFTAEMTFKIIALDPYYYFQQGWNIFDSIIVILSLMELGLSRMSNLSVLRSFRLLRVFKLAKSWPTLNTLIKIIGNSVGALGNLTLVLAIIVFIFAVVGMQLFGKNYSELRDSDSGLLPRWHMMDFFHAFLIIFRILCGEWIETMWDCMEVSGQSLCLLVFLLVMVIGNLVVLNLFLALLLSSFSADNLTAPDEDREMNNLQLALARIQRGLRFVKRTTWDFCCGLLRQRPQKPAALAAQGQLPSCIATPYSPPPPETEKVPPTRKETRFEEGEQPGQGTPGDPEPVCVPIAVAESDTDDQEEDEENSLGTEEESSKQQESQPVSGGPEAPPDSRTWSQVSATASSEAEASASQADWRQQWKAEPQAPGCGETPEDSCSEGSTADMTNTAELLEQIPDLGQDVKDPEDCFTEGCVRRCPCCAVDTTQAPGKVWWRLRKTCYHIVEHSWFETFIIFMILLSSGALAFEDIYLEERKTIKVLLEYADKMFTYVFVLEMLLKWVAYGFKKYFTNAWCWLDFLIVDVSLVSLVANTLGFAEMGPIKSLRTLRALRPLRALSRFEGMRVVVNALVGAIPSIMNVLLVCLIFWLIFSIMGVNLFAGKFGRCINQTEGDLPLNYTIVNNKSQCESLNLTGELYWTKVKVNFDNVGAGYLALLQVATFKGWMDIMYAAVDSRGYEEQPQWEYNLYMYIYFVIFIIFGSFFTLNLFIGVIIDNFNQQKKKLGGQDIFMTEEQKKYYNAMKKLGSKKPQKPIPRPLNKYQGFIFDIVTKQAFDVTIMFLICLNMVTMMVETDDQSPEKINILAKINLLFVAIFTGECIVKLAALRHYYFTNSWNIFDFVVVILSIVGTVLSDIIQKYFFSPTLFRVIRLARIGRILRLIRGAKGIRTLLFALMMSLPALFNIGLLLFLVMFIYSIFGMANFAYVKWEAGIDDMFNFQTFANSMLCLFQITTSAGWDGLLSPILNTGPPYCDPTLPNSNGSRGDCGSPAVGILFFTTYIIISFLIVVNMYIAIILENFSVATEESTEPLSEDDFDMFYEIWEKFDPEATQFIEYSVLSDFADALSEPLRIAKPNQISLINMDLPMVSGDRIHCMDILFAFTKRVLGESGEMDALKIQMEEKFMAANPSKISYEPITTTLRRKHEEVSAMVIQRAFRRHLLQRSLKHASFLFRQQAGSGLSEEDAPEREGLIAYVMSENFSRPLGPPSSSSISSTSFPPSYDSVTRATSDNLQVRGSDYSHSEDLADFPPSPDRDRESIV
Sequence of Sodium channel protein type 9 subunit alpha (Q15858 whole entry): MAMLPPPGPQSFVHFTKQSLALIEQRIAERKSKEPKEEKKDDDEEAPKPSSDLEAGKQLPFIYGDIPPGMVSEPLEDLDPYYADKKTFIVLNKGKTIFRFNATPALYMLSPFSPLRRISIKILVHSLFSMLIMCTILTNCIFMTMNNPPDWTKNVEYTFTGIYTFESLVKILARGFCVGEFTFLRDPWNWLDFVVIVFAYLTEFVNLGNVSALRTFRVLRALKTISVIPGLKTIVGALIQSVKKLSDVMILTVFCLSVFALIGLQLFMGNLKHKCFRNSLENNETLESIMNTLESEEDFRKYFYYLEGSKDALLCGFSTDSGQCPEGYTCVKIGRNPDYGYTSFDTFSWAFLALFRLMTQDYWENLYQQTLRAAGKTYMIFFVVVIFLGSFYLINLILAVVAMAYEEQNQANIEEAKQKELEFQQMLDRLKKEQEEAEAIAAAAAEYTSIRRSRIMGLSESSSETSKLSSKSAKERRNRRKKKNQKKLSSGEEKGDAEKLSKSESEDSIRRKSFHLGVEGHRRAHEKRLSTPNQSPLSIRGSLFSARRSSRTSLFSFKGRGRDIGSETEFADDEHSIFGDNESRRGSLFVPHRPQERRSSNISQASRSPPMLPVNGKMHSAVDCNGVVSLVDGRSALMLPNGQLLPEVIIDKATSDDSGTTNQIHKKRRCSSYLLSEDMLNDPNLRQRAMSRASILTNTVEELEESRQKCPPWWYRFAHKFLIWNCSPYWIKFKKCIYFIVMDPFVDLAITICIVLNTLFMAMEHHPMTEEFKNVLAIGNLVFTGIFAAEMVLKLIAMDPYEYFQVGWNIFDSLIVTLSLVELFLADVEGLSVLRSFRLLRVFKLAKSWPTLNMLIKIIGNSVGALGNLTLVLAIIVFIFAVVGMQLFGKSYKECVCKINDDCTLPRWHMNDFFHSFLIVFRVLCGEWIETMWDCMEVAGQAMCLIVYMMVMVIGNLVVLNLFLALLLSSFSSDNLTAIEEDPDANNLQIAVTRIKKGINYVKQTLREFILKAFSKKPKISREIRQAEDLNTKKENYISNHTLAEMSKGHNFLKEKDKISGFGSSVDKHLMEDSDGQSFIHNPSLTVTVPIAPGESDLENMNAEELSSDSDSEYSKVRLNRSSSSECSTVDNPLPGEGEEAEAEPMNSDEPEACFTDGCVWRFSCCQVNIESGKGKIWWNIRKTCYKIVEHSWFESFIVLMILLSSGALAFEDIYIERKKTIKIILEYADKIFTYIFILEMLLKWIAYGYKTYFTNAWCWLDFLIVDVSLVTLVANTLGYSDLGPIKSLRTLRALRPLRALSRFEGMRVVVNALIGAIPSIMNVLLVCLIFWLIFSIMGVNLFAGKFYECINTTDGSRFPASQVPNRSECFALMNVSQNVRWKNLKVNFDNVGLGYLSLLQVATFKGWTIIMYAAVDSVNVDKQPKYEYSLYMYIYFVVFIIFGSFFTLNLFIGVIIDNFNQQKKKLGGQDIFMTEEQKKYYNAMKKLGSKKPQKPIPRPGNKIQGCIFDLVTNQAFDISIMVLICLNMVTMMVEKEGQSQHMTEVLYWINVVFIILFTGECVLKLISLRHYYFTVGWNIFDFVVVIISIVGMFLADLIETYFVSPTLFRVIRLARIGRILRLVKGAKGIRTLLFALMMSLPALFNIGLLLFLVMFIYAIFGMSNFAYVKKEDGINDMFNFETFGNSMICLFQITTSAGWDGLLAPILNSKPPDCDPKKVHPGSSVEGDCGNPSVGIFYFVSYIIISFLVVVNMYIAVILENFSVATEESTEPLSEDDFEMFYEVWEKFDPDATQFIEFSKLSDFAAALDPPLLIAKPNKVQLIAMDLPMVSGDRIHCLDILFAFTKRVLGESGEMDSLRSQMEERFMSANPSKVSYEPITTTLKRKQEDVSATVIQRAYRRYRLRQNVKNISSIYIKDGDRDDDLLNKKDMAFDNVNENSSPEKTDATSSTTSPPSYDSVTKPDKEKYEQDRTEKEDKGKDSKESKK

In the case of `CSCC[C@@H]1NC(=O)[C@H](Cc2ccccc2)NC(=O)CNC(=O)[C@H](CC(C)C)NC(=O)[C@@H](NC(=O)[C@@H](N)CC(=O)O)CSSC[C@@H]2NC(=O)[C@@H]3CSSC[C@@H](C(=O)N[C@@H](CCCCN)C(=O)N[C@@H](Cc4ccc(O)cc4)C(=O)N[C@H](C(=O)N[C@@H](Cc4ccccc4)C(N)=O)C(C)C)NC(=O)[C@H](Cc4c[nH]c5ccccc45)NC(=O)[C@H](CCCCN)NC(=O)[C@H](Cc4cnc[nH]4)NC(=O)[C@H]([C@@H](C)O)NC(=O)[C@H](CCCNC(=N)N)NC(=O)[C@H](CO)NC(=O)[C@H](CSSC[C@H](NC(=O)[C@H](CCCCN)NC(=O)[C@H](CCCNC(=N)N)NC1=O)C(=O)N[C@@H](CC(C)C)C(=O)N1CCC[C@H]1C(=O)N[C@@H](CC(=O)O)C(=O)N[C@@H](CC(N)=O)C(=O)N[C@@H](CC(=O)O)C(=O)N[C@@H](CCCCN)C(=O)N3)NC(=O)[C@H](C(C)C)NC(=O)[C@H](CC(C)C)NC(=O)[C@H](CC(N)=O)NC(=O)[C@@H]1CCCN1C(=O)[C@H](CCCNC(=N)N)NC2=O` (H-DCLGFMRKCLPDNDKCCRPNLVCSRTHKWCKYVF-NH2; disulfide 2-17, 9-23, 16-30), the pIC50 in assay [1] was 6.85; in assay [2], under 5.30.

On to `CC[C@H](C)[C@@H]1NC(=O)[C@@H]2CSSC[C@@H]3NC(=O)[C@H](C(C)C)NC(=O)[C@H](CC(C)C)NC(=O)[C@H](CC(N)=O)NC(=O)[C@@H]4CCCN4C(=O)[C@H](CCCNC(=N)N)NC(=O)[C@H](CSSC[C@H](NC(=O)[C@@H](N)CC(=O)O)C(=O)N[C@@H](CC(C)C)C(=O)NCC(=O)N[C@@H](Cc4ccccc4)C(=O)N[C@@H](CCSC)C(=O)N[C@@H](CCCNC(=N)N)C(=O)N[C@@H](CCCCN)C(=O)N2)NC(=O)[C@H](CSSC[C@@H](C(=O)N[C@@H](CCCCN)C(=O)N[C@@H](Cc2ccc(O)cc2)C(=O)N[C@H](C(=O)N[C@@H](Cc2ccccc2)C(N)=O)C(C)C)NC(=O)[C@H](CCCCN)NC(=O)[C@H](CCCCN)NC(=O)[C@H](Cc2cnc[nH]2)NC(=O)[C@H]([C@@H](C)O)NC(=O)[C@H](CCCNC(=N)N)NC(=O)[C@H](CO)NC3=O)NC(=O)[C@H](CCCCN)NC(=O)[C@H](CC(=O)O)NC(=O)[C@H](CC(N)=O)NC(=O)[C@H](CC(=O)O)NC(=O)[C@@H]2CCCN2C1=O` (H-DCLGFMRKCIPDNDKCCRPNLVCSRTHKKCKYVF-NH2; disulfide 2-17, 9-23, 16-30), for which the pIC50 in assay [1] and in assay [2] was under 5.30 in each case.

Regarding `CC[C@H](C)[C@@H]1NC(=O)[C@@H]2CSSC[C@@H]3NC(=O)[C@H](C(C)C)NC(=O)[C@H](CC(C)C)NC(=O)[C@H](CC(N)=O)NC(=O)[C@@H]4CCCN4C(=O)[C@H](CCCNC(=N)N)NC(=O)[C@H](CSSC[C@H](NC(=O)[C@@H](N)CC(=O)O)C(=O)N[C@@H](CC(C)C)C(=O)NCC(=O)N[C@@H](Cc4ccccc4)C(=O)N[C@@H](CCSC)C(=O)N[C@@H](CCCNC(=N)N)C(=O)N[C@@H](CCCCN)C(=O)N2)NC(=O)[C@H](CSSC[C@@H](C(=O)N[C@@H](CCCCN)C(=O)N[C@@H](CCC(=O)O)C(=O)N[C@H](C(=O)N[C@@H](Cc2ccccc2)C(N)=O)C(C)C)NC(=O)[C@H](Cc2c[nH]c4ccccc24)NC(=O)[C@H](CCCCN)NC(=O)[C@H](Cc2cnc[nH]2)NC(=O)[C@H]([C@@H](C)O)NC(=O)[C@H](CCCNC(=N)N)NC(=O)[C@H](CO)NC3=O)NC(=O)[C@H](CCCCN)NC(=O)[C@H](CC(=O)O)NC(=O)[C@H](CC(N)=O)NC(=O)[C@H](CC(=O)O)NC(=O)[C@@H]2CCCN2C1=O` (H-DCLGFMRKCIPDNDKCCRPNLVCSRTHKWCKEVF-NH2; disulfide 2-17, 9-23, 16-30), the pIC50 in assay [1] and in assay [2] was under 5.30 in each case.

For `CC[C@H](C)[C@@H]1NC(=O)[C@@H]2CSSC[C@@H]3NC(=O)[C@H](C(C)C)NC(=O)[C@H](CC(C)C)NC(=O)[C@H](CC(N)=O)NC(=O)[C@@H]4CCCN4C(=O)[C@H](CCCNC(=N)N)NC(=O)[C@H](CSSC[C@H](NC(=O)[C@@H](N)CC(=O)O)C(=O)N[C@@H](CC(C)C)C(=O)NCC(=O)N[C@@H](Cc4ccccc4)C(=O)N[C@@H](CCSC)C(=O)N[C@@H](CCC(=O)O)C(=O)N[C@@H](CCCCN)C(=O)N2)NC(=O)[C@H](CSSC[C@@H](C(=O)N[C@@H](CCCCN)C(=O)N[C@@H](Cc2ccc(O)cc2)C(=O)N[C@H](C(=O)N[C@@H](Cc2ccccc2)C(N)=O)C(C)C)NC(=O)[C@H](Cc2c[nH]c4ccccc24)NC(=O)[C@H](CCCCN)NC(=O)[C@H](Cc2cnc[nH]2)NC(=O)[C@H]([C@@H](C)O)NC(=O)[C@H](CCCNC(=N)N)NC(=O)[C@H](CO)NC3=O)NC(=O)[C@H](CCCCN)NC(=O)[C@H](CC(=O)O)NC(=O)[C@H](CC(N)=O)NC(=O)[C@H](CC(=O)O)NC(=O)[C@@H]2CCCN2C1=O` (H-DCLGFMEKCIPDNDKCCRPNLVCSRTHKWCKYVF-NH2; disulfide 2-17, 9-23, 16-30), the figures for the pIC50 in assay [1] and in assay [2] were 6.07 and under 5.30, respectively.

As to `CC[C@H](C)[C@@H]1NC(=O)[C@@H]2CSSC[C@@H]3NC(=O)[C@H](C(C)C)NC(=O)[C@H](CC(C)C)NC(=O)[C@H](CC(N)=O)NC(=O)[C@@H]4CCCN4C(=O)[C@H](CCCNC(=N)N)NC(=O)[C@H](CSSC[C@H](NC(=O)[C@@H](N)CC(=O)O)C(=O)N[C@@H](CC(C)C)C(=O)NCC(=O)N[C@@H](Cc4ccccc4)C(=O)N[C@@H](CCSC)C(=O)N[C@@H](CCCNC(=N)N)C(=O)N[C@@H](CCCCN)C(=O)N2)NC(=O)[C@H](CSSC[C@@H](C(=O)N[C@@H](Cc2c[nH]c4ccccc24)C(=O)N[C@@H](Cc2ccc(O)cc2)C(=O)N[C@H](C(=O)N[C@@H](Cc2ccccc2)C(N)=O)C(C)C)NC(=O)[C@H](Cc2c[nH]c4ccccc24)NC(=O)[C@H](CCCCN)NC(=O)[C@H](Cc2c[nH]cn2)NC(=O)[C@H]([C@@H](C)O)NC(=O)[C@H](CCCNC(=N)N)NC(=O)[C@H](CO)NC3=O)NC(=O)[C@H](CCCCN)NC(=O)[C@H](CC(=O)O)NC(=O)[C@H](CC(N)=O)NC(=O)[C@H](CC(=O)O)NC(=O)[C@@H]2CCCN2C1=O` (H-DCLGFMRKCIPDNDKCCRPNLVCSRTHKWCWYVF-NH2; disulfide 2-17, 9-23, 16-30), the figures for the pIC50 in assay [1] and in assay [2] were under 5.31 and under 5.30, respectively.

As to `CC[C@@H](C)[C@H]1NC(=O)[C@H]2CSSC[C@@H]3NC(=O)[C@@H](C(C)C)NC(=O)[C@H](CC(C)C)NC(=O)[C@H](CC(N)=O)NC(=O)[C@@H]4CCCN4C(=O)[C@H](CCCNC(=N)N)NC(=O)[C@H](CSSC[C@@H](NC(=O)[C@@H](N)CC(=O)O)C(=O)N[C@H](C)C(=O)NCC(=O)N[C@@H](Cc4ccccc4)C(=O)N[C@H](CCSC)C(=O)N[C@@H](CCCNC(=N)N)C(=O)N[C@@H](CCCCN)C(=O)N2)NC(=O)[C@@H](CSSC[C@@H](C(=O)N[C@@H](CCCCN)C(=O)N[C@@H](Cc2ccc(O)cc2)C(=O)N[C@H](C(=O)N[C@@H](Cc2ccccc2)C(N)=O)C(C)C)NC(=O)[C@@H](Cc2c[nH]c4ccccc24)NC(=O)[C@H](CCCCN)NC(=O)[C@H](Cc2cnc[nH]2)NC(=O)[C@@H]([C@H](C)O)NC(=O)[C@@H](CCCNC(=N)N)NC(=O)[C@H](CO)NC3=O)NC(=O)[C@@H](CCCCN)NC(=O)[C@H](CC(=O)O)NC(=O)[C@@H](CC(N)=O)NC(=O)[C@H](CC(=O)O)NC(=O)[C@@H]2CCCN2C1=O`, the pIC50 was 6.37 in assay [1] and under 5.30 in assay [2].

Take `CC[C@H](C)[C@@H]1NC(=O)[C@@H]2CSSC[C@@H]3NC(=O)[C@H](C(C)C)NC(=O)[C@H](CC(C)C)NC(=O)[C@H](CC(N)=O)NC(=O)[C@@H]4CCCN4C(=O)[C@H](CCCNC(=N)N)NC(=O)[C@H](CSSC[C@H](NC(=O)[C@@H](N)CC(=O)O)C(=O)N[C@@H](CC(C)C)C(=O)NCC(=O)N[C@@H](Cc4ccccc4)C(=O)N[C@@H](CCSC)C(=O)N[C@@H](CCCNC(=N)N)C(=O)N[C@@H](CCCCN)C(=O)N2)NC(=O)[C@H](CSSC[C@@H](C(=O)N[C@@H](CCCCN)C(=O)N[C@@H](Cc2ccc(O)cc2)C(=O)N[C@@H](Cc2cccc4ccccc24)C(=O)N[C@@H](Cc2ccccc2)C(N)=O)NC(=O)[C@H](Cc2c[nH]c4ccccc24)NC(=O)[C@H](CCCCN)NC(=O)[C@H](Cc2cnc[nH]2)NC(=O)[C@H]([C@@H](C)O)NC(=O)[C@H](CCCNC(=N)N)NC(=O)[C@H](CO)NC3=O)NC(=O)[C@H](CCCCN)NC(=O)[C@H](CC(=O)O)NC(=O)[C@H](CC(N)=O)NC(=O)[C@H](CC(=O)O)NC(=O)[C@@H]2CCCN2C1=O` (H-DCLGFMRKCIPDNDKCCRPNLVCSRTHKWCKY[1Nal]F-NH2; disulfide 2-17, 9-23, 16-30): the values for the pIC50 in assay [1] and in assay [2] were 7.15 and under 5.30, respectively.

Regarding `CC[C@H](C)[C@@H]1NC(=O)[C@H]2CSSC[C@H]3NC(=O)[C@H](C(C)C)NC(=O)[C@H](CC(C)C)NC(=O)[C@H](CC(N)=O)NC(=O)[C@@H]4CCCN4C(=O)[C@H](CCCNC(=N)N)NC(=O)[C@H](CSSC[C@H](NC(=O)[C@@H](N)CC(=O)O)C(=O)N[C@@H](CC(C)C)C(=O)NCC(=O)N[C@@H](Cc4ccccc4)C(=O)N[C@@H](CCSC)C(=O)N[C@@H](CCCNC(=N)N)C(=O)N[C@@H](CCCCN)C(=O)N2)NC(=O)[C@@H](CSSC[C@@H](C(=O)N[C@@H](C)C(=O)N[C@@H](Cc2ccc(O)cc2)C(=O)N[C@H](C(=O)N[C@@H](Cc2ccccc2)C(N)=O)C(C)C)NC(=O)[C@H](Cc2c[nH]c4ccccc24)NC(=O)[C@H](CCCCN)NC(=O)[C@H](Cc2cnc[nH]2)NC(=O)[C@H]([C@@H](C)O)NC(=O)[C@H](CCCNC(=N)N)NC(=O)[C@H](CO)NC3=O)NC(=O)[C@H](CCCCN)NC(=O)[C@H](CC(=O)O)NC(=O)[C@H](CC(N)=O)NC(=O)[C@H](CC(=O)O)NC(=O)[C@@H]2CCCN2C1=O`, the pIC50 in assay [1] and in assay [2] was under 5.30 throughout.

Source of the values: ChEMBL document CHEMBL3797186, “Single Residue Substitutions That Confer Voltage-Gated Sodium Ion Channel Subtype Selectivity in the NaV1.7 Inhibitory Peptide GpTx-1” (J Med Chem, 2016).
